# In PMC6247064 (Cancer Science, 2018):
# System: Japanese patients with advanced solid tumors
# Test: Phase 1 study: safety, tolerability, DLT and treatment-emergent adverse events
# Type: in vivo, human
# How it was run: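 Open-label single-arm dose levels of 80 or 105 mg/m2 IV were given on day 1 of 14-day cycles, with at most 6 patients per level. Adverse events were graded by CTCAE v4.03. DLTs were related events in cycle 1 meeting predefined hematologic or nonhematologic criteria. Tolerability required a cycle 1 DLT rate <33%. Primary G-CSF prophylaxis was barred during DLT evaluation; G-CSF was allowed for treatment-emergent neutropenia and as secondary prophylaxis.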
structure (smiles),measurement,setting,value
COc1cccc(OCCCN)c1-c1cc(Nc2cnc(C#N)cn2)n[nH]1 [Prexasertib],Serious AE reported in one patient,"80 mg/m^2, 2 (anemia and thrombocytopenia) related to study treatment, constipation not",3 serious AE
same,TEAE related to study treatment: Anemia,"80 mg/m^2 N = 6, Any grade",3 (50.0) n (%)
same,TEAE related to study treatment: Any,"80 mg/m^2 N = 6, Any grade",6 (100) n (%)
same,TEAE related to study treatment: Atrial fibrillation,"80 mg/m^2 N = 6, Any grade",1 (16.7) n (%)
same,TEAE related to study treatment: Constipation,"80 mg/m^2 N = 6, Any grade",2 (33.3) n (%)
same,TEAE related to study treatment: ECG QT prolonged,"80 mg/m^2 N = 6, Any grade",2 (33.3) n (%)
same,TEAE related to study treatment: Fatigue,"80 mg/m^2 N = 6, Any grade",1 (16.7) n (%)
same,TEAE related to study treatment: Febrile neutropenia,"80 mg/m^2 N = 6, Any grade",1 (16.7) n (%)
same,TEAE related to study treatment: Headache,"80 mg/m^2 N = 6, Any grade",0 n (%)
same,TEAE related to study treatment: Hypocalcemia,"80 mg/m^2 N = 6, Any grade",0 n (%)
same,TEAE related to study treatment: Leukopenia,"80 mg/m^2 N = 6, Any grade",6 (100) n (%)
same,TEAE related to study treatment: Lung infection,"80 mg/m^2 N = 6, Any grade",1 (16.7) n (%)
same,TEAE related to study treatment: Lymphocytopenia,"80 mg/m^2 N = 6, Any grade",2 (33.3) n (%)
same,TEAE related to study treatment: Nausea,"80 mg/m^2 N = 6, Any grade",2 (33.3) n (%)
same,TEAE related to study treatment: Neutropenia,"80 mg/m^2 N = 6, Any grade",5 (83.3) n (%)
same,TEAE related to study treatment: Pyrexia,"80 mg/m^2 N = 6, Any grade",1 (16.7) n (%)
same,TEAE related to study treatment: Rash,"80 mg/m^2 N = 6, Any grade",1 (16.7) n (%)
same,TEAE related to study treatment: Rash maculopapular,"80 mg/m^2 N = 6, Any grade",1 (16.7) n (%)
same,TEAE related to study treatment: SVE (supraventricular extrasystoles),"80 mg/m^2 N = 6, Any grade",1 (16.7) n (%)
same,TEAE related to study treatment: Stomatitis,"80 mg/m^2 N = 6, Any grade",1 (16.7) n (%)
same,TEAE related to study treatment: Thrombocytopenia,"80 mg/m^2 N = 6, Any grade",4 (66.7) n (%)
same,TEAE related to study treatment: Anemia,"80 mg/m^2 N = 6, Grade 3",1 (16.7) n (%)
same,TEAE related to study treatment: Any,"80 mg/m^2 N = 6, Grade 3",2 (33.3) n (%)
same,TEAE related to study treatment: Atrial fibrillation,"80 mg/m^2 N = 6, Grade 3",0 n (%)
same,TEAE related to study treatment: Constipation,"80 mg/m^2 N = 6, Grade 3",0 n (%)
same,TEAE related to study treatment: ECG QT prolonged,"80 mg/m^2 N = 6, Grade 3",0 n (%)
same,TEAE related to study treatment: Fatigue,"80 mg/m^2 N = 6, Grade 3",0 n (%)
same,TEAE related to study treatment: Febrile neutropenia,"80 mg/m^2 N = 6, Grade 3",0 n (%)
same,TEAE related to study treatment: Headache,"80 mg/m^2 N = 6, Grade 3",0 n (%)
same,TEAE related to study treatment: Hypocalcemia,"80 mg/m^2 N = 6, Grade 3",0 n (%)
same,TEAE related to study treatment: Leukopenia,"80 mg/m^2 N = 6, Grade 3",1 (16.7) n (%)
same,TEAE related to study treatment: Lung infection,"80 mg/m^2 N = 6, Grade 3",0 n (%)
same,TEAE related to study treatment: Lymphocytopenia,"80 mg/m^2 N = 6, Grade 3",1 (16.7) n (%)
same,TEAE related to study treatment: Nausea,"80 mg/m^2 N = 6, Grade 3",0 n (%)
same,TEAE related to study treatment: Neutropenia,"80 mg/m^2 N = 6, Grade 3",1 (16.7) n (%)
same,TEAE related to study treatment: Pyrexia,"80 mg/m^2 N = 6, Grade 3",0 n (%)
same,TEAE related to study treatment: Rash,"80 mg/m^2 N = 6, Grade 3",0 n (%)
same,TEAE related to study treatment: Rash maculopapular,"80 mg/m^2 N = 6, Grade 3",0 n (%)
same,TEAE related to study treatment: SVE (supraventricular extrasystoles),"80 mg/m^2 N = 6, Grade 3",0 n (%)
same,TEAE related to study treatment: Stomatitis,"80 mg/m^2 N = 6, Grade 3",0 n (%)
same,TEAE related to study treatment: Thrombocytopenia,"80 mg/m^2 N = 6, Grade 3",2 (33.3) n (%)
same,TEAE related to study treatment: Anemia,"80 mg/m^2 N = 6, Grade 3 + 4",2 (33.3) n (%)
same,TEAE related to study treatment: Any,"80 mg/m^2 N = 6, Grade 3 + 4",6 (100) n (%)
same,TEAE related to study treatment: Atrial fibrillation,"80 mg/m^2 N = 6, Grade 3 + 4",0 n (%)
same,TEAE related to study treatment: Constipation,"80 mg/m^2 N = 6, Grade 3 + 4",0 n (%)
same,TEAE related to study treatment: ECG QT prolonged,"80 mg/m^2 N = 6, Grade 3 + 4",0 n (%)
same,TEAE related to study treatment: Fatigue,"80 mg/m^2 N = 6, Grade 3 + 4",0 n (%)
same,TEAE related to study treatment: Febrile neutropenia,"80 mg/m^2 N = 6, Grade 3 + 4",1 (16.7) n (%)
same,TEAE related to study treatment: Headache,"80 mg/m^2 N = 6, Grade 3 + 4",0 n (%)
same,TEAE related to study treatment: Hypocalcemia,"80 mg/m^2 N = 6, Grade 3 + 4",0 n (%)
same,TEAE related to study treatment: Leukopenia,"80 mg/m^2 N = 6, Grade 3 + 4",4 (66.7) n (%)
same,TEAE related to study treatment: Lung infection,"80 mg/m^2 N = 6, Grade 3 + 4",0 n (%)
same,TEAE related to study treatment: Lymphocytopenia,"80 mg/m^2 N = 6, Grade 3 + 4",1 (16.7) n (%)
same,TEAE related to study treatment: Nausea,"80 mg/m^2 N = 6, Grade 3 + 4",0 n (%)
same,TEAE related to study treatment: Neutropenia,"80 mg/m^2 N = 6, Grade 3 + 4",4 (66.7) n (%)
same,TEAE related to study treatment: Pyrexia,"80 mg/m^2 N = 6, Grade 3 + 4",0 n (%)
same,TEAE related to study treatment: Rash,"80 mg/m^2 N = 6, Grade 3 + 4",0 n (%)
same,TEAE related to study treatment: Rash maculopapular,"80 mg/m^2 N = 6, Grade 3 + 4",0 n (%)
same,TEAE related to study treatment: SVE (supraventricular extrasystoles),"80 mg/m^2 N = 6, Grade 3 + 4",0 n (%)
same,TEAE related to study treatment: Stomatitis,"80 mg/m^2 N = 6, Grade 3 + 4",0 n (%)
same,TEAE related to study treatment: Thrombocytopenia,"80 mg/m^2 N = 6, Grade 3 + 4",3 (50.0) n (%)
same,TEAE related to study treatment: Anemia,"80 mg/m^2 N = 6, Grade 4",1 (16.7) n (%)
same,TEAE related to study treatment: Any,"80 mg/m^2 N = 6, Grade 4",4 (66.7) n (%)
same,TEAE related to study treatment: Atrial fibrillation,"80 mg/m^2 N = 6, Grade 4",0 n (%)
same,TEAE related to study treatment: Constipation,"80 mg/m^2 N = 6, Grade 4",0 n (%)
same,TEAE related to study treatment: ECG QT prolonged,"80 mg/m^2 N = 6, Grade 4",0 n (%)
same,TEAE related to study treatment: Fatigue,"80 mg/m^2 N = 6, Grade 4",0 n (%)
